Results published in article PMC4040677 (Cell Death & Disease, 2014).

Assays:
MCF-7 cells = assay: Xenograft model of breast cancer; format: in vivo, BALB/c nude mice
Procedure, shortened: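 Female nude BALB/c mice (6 wk, 20–30 g, pathogen-free) received 7.5 × 10^6 MCF-7 cells in the right flank. Cells were cultured in DMEM with 10% FBS and penicillin/streptomycin. Tumors grew 4 weeks without hormone, then weekly s.c. 17β-oestradiol valerate (0.1 mg/kg, sesame oil). At ~100 mm3, mice were randomized and given a single i.v. dose (5 or 10 mg/kg) or saline. Calliper volumes, (L×W²)/2, were taken every 3 days for 30 days; ANOVA/t-test, P<0.05.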

[1] = format: in vivo; conditions: Pt in plasma, rat, intravenous
[2] = Pt excretion in urine and feces by atomic absorption spectroscopy; format: in vivo, rat; conditions: 24 h after intravenous administration
Histopathology = format: in vivo, female Balb/c mice; conditions: H&E, day 28 after intravenous administration, mice
Procedure, shortened: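 Liver and kidney were fixed in 4% paraformaldehyde, moved to 70% ethanol after 20 h, and paraffin-embedded. Serial 8 μm medio-lateral sections were H&E-stained and examined by light microscopy at x20.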

[3] = Cold sensitivity/hyperalgesia; format: in vivo, rats; conditions: hindpaw withdrawal latency, 4.5 °C water
Procedure, shortened: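 One rat hindpaw per immersion was placed in cold (4.5 °C) water. Paw-withdrawal latency was timed with a 1/100 s digital timer, with a 20 s maximum cutoff.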

[4] = Sensitivity to noxious heat; format: in vivo, rats; conditions: hind paws
Procedure, shortened: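 After 15 min acclimation, radiant heat was applied to the rat hindpaw with a thermal paw stimulator. Intensity was set so vehicle-treated rats lifted or licked the paw at about 10 s. Withdrawal latency was recorded with a 20 s cutoff.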

For `N.N.[Cl][Pt][Cl]` [cisplatin], the average tumor volume (MCF-7 cells; 10 mg/kg single intravenous, after 30 days, saline 249.32±43.97) was 233.67±50.71 mm^3, the “reduction of tumor mass” value (MCF-7 cells; solid tumor-bearing mice) was roughly 10% and the “AUC0–24” value [1] was 40.38±6.2 h-μg/ml. For the same compound, the CL [1] was 7.98 ± 1.2 mL/h, the Cmax [1] was 22620 ± 1800 ng/mL and the “24-h cumulative Pt excretion” value [2] was 31.6±3.4%. For the same compound, the “histopathological changes in kidneys” value (Histopathology) was “focal subcapsular tubular vacuolization, dilated subcapsular space and consistent basophilia”, the “histopathological changes in liver” value (Histopathology) was “dilated intra-lobular spaces and evident edema” and the “cold hyperalgesia / hindpaw sensitivity to cold” value [3] was “significantly increased”. For the same compound, the “thermal response / hindpaw sensitivity to noxious heat” value [4] was “significantly increased”.
